Results on two compounds are retold here after ChEMBL document CHEMBL4665801, “Pyrazole-Based Lactate Dehydrogenase Inhibitors with Optimized Cell Activity and Pharmacokinetic Properties” (J Med Chem, 2020).

Each structure is given as a SMILES string. Activity calls are given as the source filed them.

In general, inhibition refers to how much of the control response was suppressed. For orientation: Cmax means the peak of the concentration-time curve. In general, half-life refers to the time needed for the level to fall by half in the phase considered. A lower half-life goes with rapid decline.

Series [1] is described as follows: Terminal half life in CD-1 mouse at 10 mg/kg, iv and measured up to 24 hrs by LC/MS-MS analysis. Type of series: ADME, organism-based. The following applies: in vivo. The essentials:
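Male CD1 mice, about 6–8 weeks old and 20–30 g, received 10 mg/kg IV in 0.1 M NaOH in PBS adjusted to pH 7–8.5, made fresh on the day of dosing. Three mice per cohort. Blood was taken from the dorsal metatarsal vein at 5, 15, 30 min and 1, 2, 4, 8, 12, 24 h into heparin tubes. Plasma was spun at 4 °C, stored at –75 °C and analysed by LC–MS/MS. For IV dosing Cmax = C0.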

Series [2] is described as follows: AUClast in CD-1 mouse at 50 mg/kg, po and measured up to 24 hrs by LC/MS-MS analysis. Type of series: ADME, organism-based. The settings on record: in vivo. Details: route oral, dose 50 mg/kg, time <=24. The essentials:
(§1)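 Male CD1 mice, about 6–8 weeks old and 20–30 g, were dosed PO at 40 or 50 mg/kg in 0.1 M NaOH in PBS, pH 7–8.5, prepared the same day. Three mice per cohort. Dorsal metatarsal vein blood was collected into heparin at 15, 30 min and 1, 2, 4, 8, 12, 24 h. Plasma was spun at 4 °C, frozen at –75 °C and quantified by LC–MS/MS.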

The nature of series [3]: Permeability of compound at pH 7.4 incubated for 30 mins by PAMPA. The series is classed as ADME. The settings on record: pH 7.4, 0.5 h. The method, boiled down:
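Stirred double-sink PAMPA with GI-tract lipid/dodecane membrane, pH 7.4 on both sides. Compound was diluted from 10 mM DMSO stock to 0.05 mM (0.5% DMSO final), with 30 min permeation at room temperature. Donor and acceptor were read by UV. Results in 10⁻⁶ cm/s.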
On the technique in general: PAMPA measures passive passage across an artificial lipid membrane.

A short description of series [4]: Oral bioavailability in CD-1 mouse at 50 mg/kg and measured up to 24 hrs by LC/MS-MS analysis. The following applies: in vivo. The series is classed as ADME, organism-based. The essentials: as §1
Another series addresses T1, Cytochrome P450 2C8 (Homo sapiens, UniProt P10632).
T1 sequence (P10632 whole entry): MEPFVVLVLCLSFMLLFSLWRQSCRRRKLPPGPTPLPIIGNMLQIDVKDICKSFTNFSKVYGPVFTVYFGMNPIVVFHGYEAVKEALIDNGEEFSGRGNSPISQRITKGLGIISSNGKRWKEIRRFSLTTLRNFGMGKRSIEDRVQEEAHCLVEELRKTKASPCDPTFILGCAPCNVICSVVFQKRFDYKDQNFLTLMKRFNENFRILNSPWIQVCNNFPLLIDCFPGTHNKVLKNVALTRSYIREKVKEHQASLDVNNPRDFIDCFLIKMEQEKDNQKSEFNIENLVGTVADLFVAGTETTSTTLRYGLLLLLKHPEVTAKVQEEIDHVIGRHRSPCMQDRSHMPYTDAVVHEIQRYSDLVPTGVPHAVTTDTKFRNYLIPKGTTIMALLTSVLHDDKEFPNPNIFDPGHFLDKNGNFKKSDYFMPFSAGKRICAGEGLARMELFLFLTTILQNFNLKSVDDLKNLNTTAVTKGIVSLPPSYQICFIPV
Kind of series: Inhibition of CYP2C8 (unknown origin) assessed as inhibitory concentration. Type of series: ADME.

The species entered for the next series is Homo sapiens. Nature of the series: Inhibition of LDH in human A673 cells assessed as decrease in extracellular acidification rate at 0.5 to 5 uM preincubated for 1 hr followed by subsequent injections of glucose/oligomycin at 48 mins by seahorse XF GST based assay. Type of series: cell-based. The settings on record: dose microM 0.5-5, time 108.0 min. The method, boiled down:
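A673 cells in DMEM with 10% FBS were plated 24 h ahead, then switched to Seahorse basic DMEM with 2 mM glutamine, pH 7.4, and held 1 h at 37 °C without CO2. ECAR was recorded after inhibitor injection at increasing concentrations. At 48 min, glucose (10 mM final), oligomycin (1 μg/mL final) and 2-DG (50 mM final) were injected in sequence.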

Series [5] can be described thus: Cmax in CD-1 mouse at 50 mg/kg, po and measured up to 24 hrs by LC/MS-MS analysis. Type of series: ADME, organism-based. On the set-up: route oral, dose 50 mg/kg, time <=24. The settings on record: in vivo. The method, boiled down:
as §1

The next series addresses T2, Cytochrome P450 2B6 (Homo sapiens, UniProt P20813).
T2 sequence (P20813 whole entry): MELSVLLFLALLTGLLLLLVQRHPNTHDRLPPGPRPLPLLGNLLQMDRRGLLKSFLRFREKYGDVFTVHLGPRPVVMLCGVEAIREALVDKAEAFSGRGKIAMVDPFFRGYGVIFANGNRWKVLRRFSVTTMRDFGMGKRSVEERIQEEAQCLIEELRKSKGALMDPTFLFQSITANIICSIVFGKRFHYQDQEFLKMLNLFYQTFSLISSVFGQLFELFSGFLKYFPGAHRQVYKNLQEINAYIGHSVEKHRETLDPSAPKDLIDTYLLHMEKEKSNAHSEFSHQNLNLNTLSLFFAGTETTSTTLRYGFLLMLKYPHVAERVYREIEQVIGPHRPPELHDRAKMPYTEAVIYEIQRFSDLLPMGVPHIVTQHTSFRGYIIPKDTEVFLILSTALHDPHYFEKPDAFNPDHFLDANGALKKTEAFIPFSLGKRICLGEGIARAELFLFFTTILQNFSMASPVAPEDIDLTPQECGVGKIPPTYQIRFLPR
Kind of series: Inhibition of CYP2B6 (unknown origin) assessed as inhibitory concentration. Type of series: ADME.

Series [6] is described as follows: Metabolic stability in rat hepatocytes. The series is classed as ADME, cell-based, Hepatocyte.
Series [7] in a line: Oral bioavailability in CD-1 mouse at 40 mg/kg and measured up to 24 hrs by LC/MS-MS analysis. The series is classed as ADME, organism-based. The settings on record: in vivo. The method, boiled down:
(§2)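 Male CD1 mice, 6–8 weeks, about 20–30 g, three per cohort. Dosed PO at 40 or 50 mg/kg, or IV at 10 mg/kg for reference, in PBS with […] (pH 7–8). Dorsal metatarsal blood was taken into heparin at 15 min to 24 h (PO) or 5 min to 24 h (IV). Plasma was frozen and quantified by LC–MS/MS.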

For a further series, the target named is CYP2C9 (Homo sapiens, UniProt P11712). Kind of series: Inhibition of CYP2C9 (unknown origin) at 10 uM relative to control. Type of series: ADME.
Chain of CYP2C9 (P11712 whole entry): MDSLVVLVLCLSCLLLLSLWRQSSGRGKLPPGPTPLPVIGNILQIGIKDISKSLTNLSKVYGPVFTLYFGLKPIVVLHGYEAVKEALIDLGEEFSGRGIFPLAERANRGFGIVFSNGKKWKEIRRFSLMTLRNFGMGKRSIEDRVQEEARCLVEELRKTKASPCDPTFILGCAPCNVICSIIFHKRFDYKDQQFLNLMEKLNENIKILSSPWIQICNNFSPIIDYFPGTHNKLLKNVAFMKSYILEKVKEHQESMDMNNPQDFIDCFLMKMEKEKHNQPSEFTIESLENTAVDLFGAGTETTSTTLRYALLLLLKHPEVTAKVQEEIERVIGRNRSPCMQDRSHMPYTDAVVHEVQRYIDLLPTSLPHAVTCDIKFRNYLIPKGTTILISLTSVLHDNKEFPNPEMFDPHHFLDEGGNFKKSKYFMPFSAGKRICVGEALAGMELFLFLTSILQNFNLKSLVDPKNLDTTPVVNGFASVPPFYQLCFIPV
A short description of series [8]: Terminal half life in CD-1 mouse at 40 mg/kg, po and measured up to 24 hrs by LC/MS-MS analysis. Type of series: ADME, organism-based. The settings on record: in vivo. The essentials:
as §2

The target in another series is T3, CYP2C8 (Homo sapiens, UniProt P10632).
T3 sequence (P10632 whole entry): T1 sequence (P10632 whole entry)
Nature of the series: Inhibition of CYP2C8 (unknown origin) at 10 uM relative to control. The series is classed as ADME.

Series [9] can be described thus: Cmax in CD-1 mouse at 40 mg/kg, po and measured up to 24 hrs by LC/MS-MS analysis. The series is classed as ADME, organism-based. On the set-up: route oral, dose 40 mg/kg, time <=24. The following applies: in vivo. The method, boiled down:
as §2

The nature of series [10]: AUC last in CD-1 mouse at 40 mg/kg, po and measured up to 24 hrs by LC/MS-MS analysis. The series is classed as ADME, organism-based. On the set-up: route oral, dose 40 mg/kg, time <=24. The following applies: in vivo. The method, boiled down:
as §2

The target of the next series is T4, CYP2B6 (Homo sapiens, UniProt P20813).
T4 sequence (P20813 whole entry): T2 sequence (P20813 whole entry)
Kind of series: Inhibition of CYP2B6 (unknown origin) at 10 uM relative to control. The series is classed as ADME.

Turning to `Cc1ccc(C#Cc2cccc(-c3nn(-c4nc(C(=O)O)cs4)c(CC4CC4)c3Cc3ccc(S(N)(=O)=O)c(F)c3)c2)s1`, in [1], the “beta t1/2” value came out at 5.3 h. Further, in series [2], the AUClast is 53540 ng·h/mL. The permeability in [3] is 2.2 10^-6 cm/s. Also, the F in series [4] amounted to 64%. The INH on Cytochrome P450 2C8 stood at 7.5 µM; on Cytochrome P450 2B6, 14 µM. For the same compound, the inhibition result in the series listed under Homo sapiens is “inactive”. Also, in series [5], the Cmax was found to be 8830 ng/mL. In addition, in series [6], the half-life is more than 2.5 h.
As to `Cc1ccc(C#Cc2cc(-c3nn(-c4nc(C(=O)O)cs4)c(CC4CC4)c3Cc3ccc(S(N)(=O)=O)c(F)c3)ccc2F)s1`, the “beta t1/2” value in [1] is 5.2 h; in series [8], 2.78 h. For the same compound, in [7], the F is 73.8%. Moreover, the figures for the inhibition at 10 µM at CYP2C9, at CYP2C8 and against CYP2B6 were 45%, 80% and 46%, respectively. Moreover, in series [3], the permeability was 10.4 10^-6 cm/s. The Cmax in series [9] was determined as 5260 ng/mL. For the same compound, in the series filed under Homo sapiens, the inhibition result was “inactive”. This compound also registered an AUClast in series [10] of 31390 ng·h/mL. The half-life in [6] was more than 2.5 h.
